DENV2 CPE: DENV2-induced cell death inhibition | DENV2-infected cells, cytopathic effect rescue, plate reader | CPE inhibition, % at 9.99 µM | hit rate 1.7% among 350,000; in the data active = CPE inhibition above about 20%, passing the limit was not always enough; inconclusive = no clear call, values can overlap the other calls; tested in BHK-21 cells;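 also: 0% = median of neutral control wells and 100% = median of positive control wells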
SIRT5 block: inhibitors of human sirtuin-5 desuccinylase. Purified SirT5, succinyl-peptide AMC, trypsin-coupled fluorescence. inhibition, % at 15 µM. hit rate 1.1% among 330,000. AID 652115; in the data active = inhibition above about 15%; inconclusive = no clear call, values can overlap the other calls
MLL AF4-AF9 inh: MLL-AF4/AF9 protein interaction inhibition; hit rate 0.47% among 350,000; AID 651704; P42568; inhibition, % at 10 µM; AlphaScreen, biotin-AF4 peptide binding to FLAG-AF9;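 active = every replicate reaching a set inhibition limit, whatever the replicate mean, cut at about 25% in these data; inconclusive = mean inhibition reaches that limit but some replicates miss it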;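 also: 0% = plate neutral control median and 100% = total signal loss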
Target sequence (P42568 whole entry, looked up): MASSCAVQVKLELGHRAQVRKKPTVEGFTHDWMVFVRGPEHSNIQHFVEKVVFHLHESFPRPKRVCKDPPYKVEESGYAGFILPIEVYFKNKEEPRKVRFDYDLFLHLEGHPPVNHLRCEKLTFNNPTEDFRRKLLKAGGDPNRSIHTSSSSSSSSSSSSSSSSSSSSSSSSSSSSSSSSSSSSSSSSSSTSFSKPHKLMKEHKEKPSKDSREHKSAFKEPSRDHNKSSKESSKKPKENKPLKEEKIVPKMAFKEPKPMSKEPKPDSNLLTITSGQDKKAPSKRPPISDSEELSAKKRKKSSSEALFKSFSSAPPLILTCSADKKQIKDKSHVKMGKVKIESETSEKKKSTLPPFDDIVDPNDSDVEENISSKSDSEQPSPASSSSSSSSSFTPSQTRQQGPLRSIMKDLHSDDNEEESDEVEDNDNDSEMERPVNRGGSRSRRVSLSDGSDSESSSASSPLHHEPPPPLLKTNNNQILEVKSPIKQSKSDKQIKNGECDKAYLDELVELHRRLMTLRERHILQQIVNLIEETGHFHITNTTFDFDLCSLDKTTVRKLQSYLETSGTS
S100A4 inh HTS: S100A4-myosin IIA interaction inhibition. P26447. S100A4/TAMRA-MyoIIA peptide fluorescence polarization. AID 652163. inhibition, % at 10.7 µM. hit rate 0.14% among 360,000;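 active = mean inhibition of at least 70% across replicates, with every replicate also reaching that level; inconclusive = mean inhibition reaches 70% but some replicates fall short; inactive = mean inhibition below 70%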
Target sequence (P26447 whole entry, looked up): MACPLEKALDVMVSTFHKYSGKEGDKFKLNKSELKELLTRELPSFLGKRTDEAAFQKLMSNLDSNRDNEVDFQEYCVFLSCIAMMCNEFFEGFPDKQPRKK
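Assay system: human S100A4 monomer with TAMRA-labelled myosin IIA peptide / Buffer or medium: Calcium-containing HEPES buffer, pH 7.2 / Reagent: TAMRA-labelled myosin IIA heavy-chain peptide probe, 5 nM / Compound: one dose per compound / Timing: polarization read 5 min after assay mix addition, stable 5–60 min / Benchmarks: neutral control DMSO, positive control TFP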
CaV13 ICDI inh: Primary screen for inhibitors of IQ motif and Ca2+-dependent inactivation inhibitor domain binding in CACNA1D, Förster resonance energy transfer in living cells, … | inhibition, % at 12.3 µM | hit rate 0.098% among 340,000 | HEK cells, CFP/YFP FRET ICDI-IQ, plate reader, 10 min; percent FRET-ratio fall versus neutral wells;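 active = mean replicate inhibition of at least 30% and at least 1% of replicates passing that level; inconclusive = only one of the two criteria is met; inactive = neither criterion is met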;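 also: 0% = median of the neutral control wells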
Active calls of the source: *; ? = inconclusive; nt = no result given; + = active, no number; ! = not confirmed by another sample. Hits are enriched below; roughly 2.7% of the tested compounds scored in any of these assays.

SMILES	DENV2 CPE	SIRT5 block	MLL AF4-AF9 inh	S100A4 inh HTS	CaV13 ICDI inh
Cc1ccc(NC(=O)C(C)OC(=O)CSc2ccccc2)cc1 (configuration not stated)	-1.8	nt	-7.4	0.1	-5.9
CCOC(=O)C1=C(C)NC(SCc2cc(=O)[nH][nH]2)=C(C#N)C1c1cccs1 (configuration not stated)	11.4	20.0*	3.3	-9.8	-7.5
COc1cc(C(=O)OCCCN(C)C)cc(OC)c1OC	-2.2	nt	-1.6	-4.6	-20.7
Cc1ccc(NC(=O)CN2C(=O)S/C(=C\c3ccc(OCC(=O)O)c(Br)c3)C2=O)cc1	-6.5	17.1*	1.2	-8.4	-9.5
COc1ccc(S(=O)(=O)N2CCCC2CNC(=O)C(=O)NC2CCCC2)cc1 (configuration not stated)	-2.5	nt	-2.7	1.6	31.2*
CNC[C@H]1Oc2ncc(-c3ccc(C#N)cc3)cc2C(=O)N([C@@H](C)CO)C[C@H]1C	-3.6	-10.6	-1.0	-10.6	nt
O=C(CCCn1c(=O)c2sccc2n(Cc2cc(=O)n3ccccc3n2)c1=O)NCc1ccco1	-1.3	nt	-0.2	-1.5	+
C/C=C/c1ccc([C@H]2[C@@H](CO)N(C(C)=O)[C@@H]2CNC(=O)CC2CC2)cc1	5.5	2.6	-0.9	-3.9	nt
COC(=O)[C@]12CCCCC=C1N(Cc1cccc3ccccc13)C(=O)[C@H](CC(=O)NCCC(C)C)C2	109.3*	1.6	3.5	-2.7	-10.6
CC(=O)N(C)C[C@H]1Oc2ncc(C#CC(C)(C)O)cc2C(=O)N([C@@H](C)CO)C[C@@H]1C	30.1*	0.3	-14.6	-3.0	nt
C(/C=C/c1ccccc1)=N/N1CCN(c2ccccc2)CC1	nt	nt	nt	nt	-3.9
O=c1[nH]c(C2CC2)nc2sc3c(c12)CCCC3	-13.1	7.9	0.2	-0.5	-6.5
CCOC(=O)[C@]12CCC=C1N(Cc1cccc3ccccc13)C(=O)[C@H](CC(=O)N1CCCCC1)C2	?	-0.5	0.2	0.1	-1.7
COc1ccccc1CN1C[C@H](C)[C@H](OC)CN(C)C(=O)c2ccc(NC(C)=O)cc2OC[C@H]1C	43.3*	0.6	2.2	-19.6	nt
COc1ccc(-c2cnc3c(c2)C(=O)N([C@@H](C)CO)C[C@H](C)[C@@H](CN(C)Cc2ccccc2)O3)cc1	47.8*	3.7	3.5	6.0	nt
COCC(=O)N(C)C[C@@H]1Oc2ncc(C#CC(C)(C)O)cc2C(=O)N([C@@H](C)CO)C[C@@H]1C	23.5*	-3.2	-3.6	10.2	nt
CCCC(NC(=O)C(C)Sc1nnnn1C1CC1)c1ccccc1 (configuration not stated)	90.3*	-2.2	-9.1	?	-2.3
CCS(=O)(=O)c1ccc2oc(Nc3ccc(OC)cc3)nc2c1	3.4	-2.5	-0.7	-0.6	-3.0
Cc1ccccc1S(=O)(=O)N1CC(=O)N2[C@@H](CO)[C@@H](c3ccc(C#Cc4ccccc4)cc3)[C@@H]2C1	-9.8	-0.7	-1.6	0.0	nt
CCCNC(=O)N1CC2(C1)CN(C(=O)Nc1ccc(F)cc1)[C@H](CO)c1[nH]c3cc(OC)ccc3c12	23.2*	3.6	-1.2	9.5	nt
O=C(Cc1cccnc1)N1CC2(C1)[C@@H](c1ccccc1)[C@@H](CO)N2C(=O)C1CCC1	5.7	9.5	-2.0	4.5	nt
C[C@@H]1CN([C@@H](C)CO)C(=O)Cc2cc(NC(=O)Nc3ccc(C(F)(F)F)cc3)ccc2O[C@@H]1CN(C)C(=O)Nc1ccc(C(F)(F)F)cc1	-8.0	0.9	-9.8	-5.2	nt
C[C@H]1CN([C@@H](C)CO)C(=O)c2cc(NS(=O)(=O)c3cn(C)cn3)ccc2O[C@@H]1CN(C)Cc1ccccc1	23.7*	-25.2	0.6	-4.4	nt
C[C@@H]1CN([C@@H](C)CO)C(=O)c2cc(NS(=O)(=O)c3ccc(F)cc3)ccc2O[C@@H](C)CCCCO[C@H]1CN(C)Cc1ccccc1	4.5	0.5	1.3	1.3	nt
CC(=O)N(C)C[C@H]1[C@H](c2ccccc2)[C@@H](CO)N1C(=O)C1CCC1	-6.5	-0.3	-2.9	14.5	nt
SMILES	DENV2 CPE	SIRT5 block	MLL AF4-AF9 inh	S100A4 inh HTS	CaV13 ICDI inh
COc1ccc([C@H]2CC(=O)C=C(c3ccc(OC)c(OC)c3)C2)cc1	-1.0	-5.9	8.3	-2.4	nt
CCC1=C(OC(=O)N(CC)CC)N2C(=O)OC(=NCC(=O)OC)[C@]2(Cc2ccccc2)[C@H]2C1=CC[C@H]1C(=O)NC(=O)[C@H]12	23.3*	nt	3.4	1.0	-5.1
C[C@@H]1CCCCO[C@H](CN(C)CC2CCCCC2)[C@H](C)CN([C@H](C)CO)C(=O)c2cc(NC(=O)Nc3ccc(C(F)(F)F)cc3)ccc2O1	9.0	100.0*	-4.1	-13.4	nt
Cc1ccc(Nc2c(-c3ccco3)nc3ccccn23)cc1	75.2*	1.6	3.8	-3.6	-2.8
C[C@@H]1CN([C@H](C)CO)C(=O)CCCn2nncc2CO[C@@H]1CN(C)C(=O)Nc1ccccc1	2.9	-2.0	0.9	0.0	-5.8
C[C@@H]1CN([C@@H](C)CO)C(=O)c2cccc(NC(=O)C3CCCCC3)c2O[C@H]1CN(C)Cc1ccc2c(c1)OCO2	20.8*	6.5	5.8	15.6	nt
Cc1cc(NC(=O)Cn2c(=O)oc3ccc(Cl)cc32)no1	44.9*	-3.9	-0.1	-5.9	-2.2
COc1ccc(CN(C)C[C@H]2OCCCC[C@@H](C)Oc3ccc(NS(=O)(=O)c4cccs4)cc3C(=O)N([C@@H](C)CO)C[C@@H]2C)cc1	11.4	-0.4	6.0	6.0	nt
CO[C@@H]1CN(C)C(=O)c2cc(NC(=O)c3ccno3)ccc2OC[C@H](C)N(S(C)(=O)=O)C[C@@H]1C	-4.7	nt	-8.3	-12.4	nt
CCCCCCCCCCCCCC(=O)O	-9.4	nt	nt	-1.4	nt
O=C(C[C@H]1CC[C@H]2[C@@H](COC[C@H](O)CN2CC2CCOCC2)O1)N1CCOCC1	-3.1	2.3	-8.8	-3.9	nt
COc1ccc(CN(C)C[C@@H]2OCCCC[C@@H](C)Oc3ccc(NS(=O)(=O)c4cccs4)cc3C(=O)N([C@@H](C)CO)C[C@H]2C)cc1	26.7*	1.7	1.5	17.3	nt
C[C@@H]1CN([C@@H](C)CO)C(=O)c2cc(NC(=O)CCCN(C)C)ccc2O[C@@H](C)CCCCO[C@@H]1CN(C)S(=O)(=O)c1ccc(F)cc1	43.5*	-1.3	4.2	2.1	nt
CCCCCCCCN1C(=O)[C@H](CC(=O)NCCCN2CCCC2=O)C[C@@]2(C(=O)OC)CC(C)(C)CC=C12	-2.5	19.2*	-0.5	1.4	-8.7
CCN(CC)CC#CCC(O)(c1ccccc1)C1CCCC1 (configuration not stated)	-3.8	18.3*	-0.9	-0.6	-8.5
Cc1ccc(C(=O)NCCN2C3=NC[C@H](Cc4ccc(O)cc4)N3C[C@H]2Cc2ccc(O)cc2)cc1Br	nt	nt	29.3*	-0.2	-4.8
NCC[C@H]1CC[C@H](NC(=O)C2CCCC2)[C@@H](CO)O1	-0.4	1.5	-1.6	-1.0	nt
